Assay: Toxicity liver stage against HepG2, at 10uM
Type: cell-based
Parameters: test concentration 10 uM, cell line HepG2-A16-CD81EGFP
Conditions: human, HepG2-A16-CD81EGFP cells; read-out: INHIBITION
In short: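 Uninfected HepG2-A16-CD81EGFP cells, 3 × 10^3 per well, 1536-well, plated on prespotted compound at 10 μM final, parasite-free screening media added to match infected plates; puromycin 10 μM positive, DMSO 0.5% negative; run in parallel with 48 h PbLuc assay at 37 °C, 5% CO2; viability by CellTiter-Glo luminescence, normalized to controls.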

Structure (SMILES)	cytotoxicity at 10 µM
CN(C)C1COC2(CCN(C(=O)c3cccnc3)CC2)C1 (stereo not given)	3.53%
CC(=O)NCC(=O)N1CCn2cc(CN(C)Cc3ccco3)nc2C1	4.81%
CN(C)CCCN1CC2(CCN(C3CCCOC3)CC2)OC1=O (stereo not given)	-5%
CCN(CC)CC(=O)N1CCCCC1c1nc(C)cs1 (stereo not given)	-5.78%
Cc1csc(CNC(=O)N(C)Cc2ccc3c(c2)OCO3)n1	-4.31%
Cc1cc(C)n(C2CN(Cc3nc4cc(Cl)ccc4n3C)C2)n1	-2.35%
CC(C)c1nc(C2CCCN2Cc2ccccc2C#N)no1 (stereo not given)	-7.62%
CC(C)C1CN(C(=O)c2cc(C3CC3)n[nH]2)CCC(=O)N1CC1CC1 (stereo not given)	-9.55%
O=S(=O)(C1CC1)N1CCCn2cnc(COc3cccnc3)c2C1	1.4%
CN(C)C(=O)NCc1nnc2n1CCN(Cc1ccsc1)C2	8.31%
COc1ccc(CN2CCO[C@H]3[C@H](Oc4ccccn4)CC[C@@H]32)cc1	21.5%
Cc1cccc(CN(Cc2ccccn2)Cc2ncc(C(C)(C)C)o2)c1	3.49%
CC(=O)Nc1ccc(F)c(S(=O)(=O)NC(C)(C)C)c1	1.15%
Cn1nc(C(C)(C)C)cc1NC(=O)CSc1nnc[nH]1	0.353%
CC(C)N1CCO[C@H]2CN(C(=O)c3ccoc3)C[C@H]21	-0.207%
Cc1nc(CO[C@H]2CN(Cc3ccccn3)[C@@H]3CCCO[C@H]23)cs1	1.33%
CCn1cc(CN2CCC(N3CCC(O)CC3)CC2)cc1C#N	0.371%
OCCN(Cc1cccnc1)c1ccc(Cl)cn1	31.9%
CS(=O)(=O)NCCNC(=O)NC1(c2ccc(F)cc2)CCCC1	-1.44%
COc1ccc(NC(=O)N2CCN(c3ncccn3)CC2)cn1	1%
CCN(CC)C(C(=O)NCc1ccc(N2CCCC2)nc1)C(C)C (stereo not given)	-8.08%
CNc1cc2c(nn1)CCN(C(=O)c1ccoc1)C2	4.6%

Structure (SMILES)	cytotoxicity at 10 µM
CC(C)c1cnc(CN(C)C2CCN(CCc3ccncc3)C2)o1 (stereo not given)	-0.296%
COCc1nc(C2CC2)nn1-c1ccccc1Cl	-0.808%
COc1cccc(NC(=O)N2CCC(O)(C(F)(F)F)C2)c1 (stereo not given)	3.2%
Cc1nn(C)c(C)c1CN(C(=O)c1cnc(O)cn1)C(C)C	2.62%
O=C(Nc1cccc(Cn2cccn2)c1)N1CCCC(N2CCCC2)C1 (stereo not given)	4.13%
O=C(NCC1CC1)C1CN(c2ncccn2)Cc2ccnn2C1 (stereo not given)	0.705%
NC(=O)C1CN(C(=O)Nc2ccccc2SC2CCCC2)CCO1 (stereo not given)	-5.15%
CS(=O)(=O)N1C[C@H]2CC[C@@H](C1)N(C(=O)CCc1n[nH]c3c1CCCC3)C2	11%
Cn1cccc1C(=O)N1C[C@H]2CN(Cc3cccnc3)C[C@H]2C1	3.94%
Cc1cc(C)n(CC2CCCN2C(=O)c2ccc3nnc(C)n3c2)n1 (stereo not given)	-3.6%
Cc1ccc(S(=O)(=O)Cc2noc([C@@H]3C[C@@H](O)CN3)n2)cc1	-5.78%
CN(C)C(=O)N1CCc2c(nnn2C)C1COCc1ccccc1 (stereo not given)	-8.39%
COC1CCN(c2ccc(NC(=O)Cn3cccc3)cc2)CC1	2.99%
CC[C@H]1CN(C(=O)C(C)(C)C)CC[C@H]1CC(=O)O	-0.61%
CS(=O)(=O)c1ccccc1-n1cc(NC(=O)CC(F)(F)F)cn1	1.42%
O=C(Cc1ccsc1)N1CCn2cc(Cn3cncn3)nc2C1	-142%
Cc1nc(C(=O)NCc2ccc(N3CCNC(=O)C3)c(F)c2)cs1	-0.0162%
O=C(CCc1nc(-c2cccnc2)no1)N(CC1CCOC1)C1CC1 (stereo not given)	10.8%
COc1cccc(CN2CCCC2c2c(C)nn(C)c2C)c1 (stereo not given)	-2.35%
CN(C)c1ccc(CC(=O)N2C[C@H](C3CC3)[C@@H](N)C2)cc1	-3.97%
CN(CC1COc2ccccc2O1)C(=O)NCCCn1cccn1 (stereo not given)	-7.27%
CCc1nc(C2CCCN(C(=O)c3cccc(C(N)=O)c3)C2)no1 (stereo not given)	-22.2%

Structure (SMILES)	cytotoxicity at 10 µM
Cn1cnnc1CN1CCC2(CCC(=O)N(Cc3ccccc3)C2)CC1	7.8%
Cc1noc(CN(C)CC2CCCN(CCc3ccc(Cl)cc3)C2)n1 (stereo not given)	3.76%
O=C(O)CN1CCC2(CCc3ccccc32)CC1	-3.7%
COc1ccc(SC(C)C(=O)N2CCC(NC(=O)C3CC3)CC2)cc1 (stereo not given)	-9.11%
CCOCCCNC(=O)C1(C)CCC(=O)N1c1cc(OC)ccc1OC (stereo not given)	0.957%
CCN(CC)C1CCN(C(=O)Nc2cc(F)c(OC)c(F)c2)C1 (stereo not given)	4.55%
O=C(C1CCOCC1)N1CCN(CC2CC2)c2ncccc2C1	-107%
Cc1cc(C)nc(N2CCC(c3c(C(N)=O)sc4ccccc34)C2)n1 (stereo not given)	8.78%
CCc1cnc2c(c1Nc1ccncc1)c(=O)n(C)c(=O)n2C	1.86%
CN(C)S(=O)(=O)N1CCCCCC1c1cc(-c2ccc(F)cc2)no1 (stereo not given)	10.6%
c1cc(C2CCN(c3ncnc4c3CCNCC4)CC2)ccn1	8.33%
O=C(CCc1nnc(-c2ccccc2)o1)N1CCCC1c1ccccn1 (stereo not given)	-5.82%
Cc1cnc(C(=O)N2Cc3ncn(C)c3C(COCC(C)C)C2)cn1 (stereo not given)	-112%
CCC(C)C(=O)NCCCn1nc(C)cc1C (stereo not given)	0.0879%
Cc1cnn(CC2CCCN2Cc2noc(C(C)C)n2)c1 (stereo not given)	-1.67%
N#Cc1ccsc1N1CCC(Sc2ncc[nH]2)C1=O (stereo not given)	2.72%
Cn1cc(NC(=O)CNC(=O)N2CCN(c3ccc(Cl)cc3)CC2)cn1	6.9%
CCNc1cc2c(nn1)CCN(C(=O)Cc1c(C)nn(C)c1C)C2	-8.25%
CC(C)c1nc(C2CCCN(C(=O)CCc3cscn3)C2)no1 (stereo not given)	-17.2%
O=C1CN([C@@H]2CC[C@@H](NS(=O)(=O)c3ccccc3)[C@H]2O)CCN1	7.41%
CC1(CNS(=O)(=O)c2cccc(C(=O)N3CCSCC3)c2)COC1	-6.69%
Cc1cc(C2CCCN(CCCS(=O)(=O)c3ccccc3)C2)n[nH]1 (stereo not given)	-7.64%

Structure (SMILES)	cytotoxicity at 10 µM
O=C1CC2(CCCC2)CC(=O)N1CCn1cnnc1	-0.54%
CCN(CC1CN(Cc2ccn(C(C)C)n2)CCO1)c1cccnn1 (stereo not given)	5.06%
O=C1CC(c2ccccc2Br)c2sc(N3CCOCC3)nc2N1 (stereo not given)	9.4%
CN(Cc1cnn(C)c1)C(=O)Cn1c(CS(C)(=O)=O)nc2ccccc21	1.05%
COCCC(=O)N1CCN(CCN(C)C)c2ncccc2C1	-4.11%
CO[C@@H]1CCN(Cc2nccs2)C[C@@H]1Cc1ccccc1	-69.5%
COc1cccc(CN2CCCCC2CN2CCOCC2)c1F (stereo not given)	2.64%
NC(=O)C1CCN(CC(=O)N(Cc2ccccc2)Cc2nccs2)CC1	-5.08%
N[C@@H]1c2ccccc2C2(CCN(c3cccc(C(F)(F)F)n3)CC2)[C@H]1O	0.243%
Cc1ccc(CN2Cc3ccccc3OC3(CCC(CO)CC3)C2)s1 (stereo not given)	-3.11%
Cc1cccc(-n2nnnc2C2(NCc3ccco3)CCCCC2)c1	6.27%
CCN1C(=O)C2(CCOCC2)c2cc(NC(=O)c3cc(C)n[nH]3)ccc21	-2.49%
Cc1ccc(S(=O)(=O)c2ncccc2CN2CCN(C)CC2)cc1	-51.3%
Cc1nc(N)ncc1C(=O)N1CCCC(CCc2ccccc2F)C1 (stereo not given)	-4.96%
COc1cccc(O)c1CN1CCCC(Nc2cccc(F)c2)C1 (stereo not given)	-4.47%
COC(=O)NCC(=O)N1CCc2cc(Cl)cc(Cl)c2C1	0.598%
OCC1(NCc2cccc(-n3cccn3)c2)CCOCC1	-139%
c1cnc(NCc2nnn3c2CN(CC2CC2)CCC3)nc1	-0.536%
CN(C)c1cc(C(=O)NCc2cccnc2-n2cncn2)ccn1	8.15%
CC(Cc1ccco1)NC(=O)Nc1ccc(N(C)C)nc1 (stereo not given)	-7.22%
COC(=O)c1ccc(N2CCC(C(O)c3ccccc3)CC2)nn1 (stereo not given)	1.68%
O=C(CCc1ccc(C(F)(F)F)cc1)N1CCCS1(=O)=O	4.37%

Structure (SMILES)	cytotoxicity at 10 µM
Cc1ccc(C2CSCCN2C(=O)c2ccsc2)o1 (stereo not given)	1.68%
CCOCCn1nc(C)cc1C(=O)N1CC[C@](C)(O)C(C)(C)C1	0.429%
COCCN(C)C(=O)Nc1ccc2c(ccn2CCOC)c1	-3.83%
Cc1cc(CNC(=O)c2cc(NC(=O)C(C)C)ccc2Cl)no1	13.6%
COc1ccc(-c2ccnc(C3CCNCC3)c2)cc1	-41.4%
c1ccc(-c2nc(CNC3CCc4ncnn4C3)no2)cc1 (stereo not given)	-4.16%
Cc1ccc(CN2CCC[C@]3(C(=O)O)CN(CC4CC4)C[C@@H]3C2)s1	-112%
CSc1ccccc1CN1C[C@H]2C(=O)N(CC3CC3)C[C@@]2(C(=O)O)C1	0.666%
Cc1cc(C(O)CCNC(=O)COc2ccccc2F)c(C)o1 (stereo not given)	0.931%
CN(Cc1cccnc1)C1CC2(CCN(C(=O)c3cnccn3)CC2)C1	-0.733%
COc1cc2c(nn1)CCN(Cc1nc(Cc3ccccc3)no1)C2	-2.09%
CCN(C(=O)Cn1cc(NC(=O)C(C)(C)C)cn1)c1ccccc1	3.49%
Cc1nc2ccnn2c(C)c1CCC(=O)N1CCN(C2CC2)CC1	-7.2%
CCNC(=O)NC(=O)CN1CCOC(c2cccc(Br)c2)C1 (stereo not given)	1.83%
Fc1ccc(CNCCn2cccn2)cc1F	-8.01%
O=C(C1CCOC1)N1CCc2ncc(CNc3ccccn3)n2CC1 (stereo not given)	0.0499%
COC1CCN(C(=O)CC(C)(C)C)CC(=O)N(C)c2ccccc21 (stereo not given)	2.44%
c1ccc(C2(CNCc3cnc(N4CCOCC4)nc3)CC2)cc1	-0.813%
CN1CCN(c2ccccc2NC(=O)NCCc2ccccc2)CC1	-4.63%
CCN(CCn1cccn1)Cc1nc(-c2ccoc2)oc1C	-5.48%
Fc1cccc(N2C[C@H]3CCN(c4cccnc4)C[C@H]3C2)c1	15.4%
O=S(=O)(NCc1ccc(S(=O)(=O)N2CCCC2)s1)c1ccc(Cl)c(Cl)c1	-41.8%

Reference: ChEMBL document CHEMBL4513216, “Probing the Open Global Health Chemical Diversity Library for Multistage-Active Starting Points for Next-Generation Antimalarials” (ACS Infect Dis, 2020)
